Bioassay records (PubChem)
Sampled rows, rich in hits. Any-hit rate of the full collection: about 9.4%.
SKKanGAS inh – inhibitors of SKKanGAS S. pyogenes growth in kanamycin (SK-promoter or general growth effect) | BacTiter-Glo, 6 h | inhibition, % at 7.5 µM | hit rate 1.3% among 300,000 | AID 1662;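 active = mean replicate score, as percent of positive control median, at least 50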;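 also: strain carries kanamycin resistance gene driven by streptokinase promoter and grows in 40 µg/ml kanamycin; loss of luminescence reflects streptokinase promoter inhibition or plain growth inhibition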
CSC inhib – cancer stem cell inhibition; hit rate 1.1% among 300,000; cancer stem cell-like cells viability, luminescence; AID 2717; inhibition, % at 7.5 µM; in the data active = inhibition above about 75%; tested in HMLE shEcad cells
T cruzi repl – T. cruzi replication inhibition; T. cruzi beta-gal in NIH3T3, luminescence, 90 h; inhibition, % (no concentration beside the values); hit rate 1.4% among 300,000; AID 1885;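 active = mean inhibition across valid replicates above about 55%, limit read from the data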;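 also: signal also drops with host cell toxicity which is not excluded here; higher percent means less beta-gal luminescence so fewer parasites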
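System: mouse NIH/3T3 fibroblasts infected with β-gal-expressing T. cruzi Tulahuen C4 / Input: NIH/3T3 cells, 5,000 per well / Buffer or medium: Low-serum DMEM with 2% FBS / Probe or stimulus: 5000 reporter trypomastigotes per well / Schedule: ≥90 h infection period, 3 h prior cell attachment / Measured by: GalScreen luminescence, 60 min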
Mdm2 MdmX PPI – human Mdm2/MdmX binding inhibition. O15151+Q00987. SaOS-2 split-luciferase Mdm2/MdmX complementation, luminescence. inhibition, % at 8 µM. hit rate 3% among 330,000;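 active = inhibition of at least 50% at 8 µM in the primary screen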
Target sequence (O15151 whole entry, looked up): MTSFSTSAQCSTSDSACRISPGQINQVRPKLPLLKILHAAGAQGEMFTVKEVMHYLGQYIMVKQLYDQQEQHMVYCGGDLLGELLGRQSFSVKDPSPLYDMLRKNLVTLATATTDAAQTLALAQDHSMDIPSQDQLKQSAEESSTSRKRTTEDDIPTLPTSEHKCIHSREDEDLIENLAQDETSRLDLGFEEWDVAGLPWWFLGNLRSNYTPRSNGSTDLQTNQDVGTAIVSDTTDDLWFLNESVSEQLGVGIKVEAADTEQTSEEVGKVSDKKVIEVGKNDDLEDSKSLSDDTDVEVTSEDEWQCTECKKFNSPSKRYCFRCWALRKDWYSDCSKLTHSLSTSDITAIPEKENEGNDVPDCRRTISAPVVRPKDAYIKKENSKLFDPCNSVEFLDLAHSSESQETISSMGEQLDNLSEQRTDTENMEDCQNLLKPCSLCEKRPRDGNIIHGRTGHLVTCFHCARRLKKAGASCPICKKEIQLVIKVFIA
Target sequence (Q00987 whole entry, looked up): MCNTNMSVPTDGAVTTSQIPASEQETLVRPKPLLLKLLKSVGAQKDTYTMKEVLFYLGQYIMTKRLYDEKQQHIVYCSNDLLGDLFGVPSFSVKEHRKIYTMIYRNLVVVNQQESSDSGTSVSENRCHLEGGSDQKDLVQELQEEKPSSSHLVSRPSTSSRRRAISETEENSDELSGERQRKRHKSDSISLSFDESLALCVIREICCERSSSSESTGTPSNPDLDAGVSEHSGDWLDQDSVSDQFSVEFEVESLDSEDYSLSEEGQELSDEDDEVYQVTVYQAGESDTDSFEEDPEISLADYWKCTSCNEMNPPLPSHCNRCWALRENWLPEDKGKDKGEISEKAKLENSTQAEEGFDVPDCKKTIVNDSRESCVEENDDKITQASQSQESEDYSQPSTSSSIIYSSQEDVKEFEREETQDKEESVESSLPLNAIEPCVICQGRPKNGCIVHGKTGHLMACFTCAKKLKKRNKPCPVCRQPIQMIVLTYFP
Beta apoptosis – blocks beta cell apoptosis; INS-1E cytokine-induced death, ATP luminescence, 48 h; percent of positive-control rescue, neutral wells zero; protection from apoptosis, % (concentration not given with the values); hit rate 0.8% among 300,000; AID 435005;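 active = Every replicate reaches about 75%, or at least half do and their mean reaches it too, limit read from the data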;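 also: higher means more ATP so stronger rescue from cytokine killing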
L major viab – reduces viability of Leishmania major promastigotes. resazurin fluorescence viability. inhibition, % at 10 µM. hit rate 9% among 200,000. AID 1063; in the data active = inhibition above about 50%;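 also: promastigotes grown with compound for 44 hours at 28 °C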
Numbers stand for hits; i = inactive; nt = no result shown.

SMILES | SKKanGAS inh | CSC inhib | T cruzi repl | Mdm2 MdmX PPI | Beta apoptosis | L major viab
Cn1c(=O)c(C(=O)NCCc2ccccc2)c(O)c2ccccc21 | i | i | i | i | i | nt
Cc1ccccc1NS(=O)(=O)c1nnc(NC(=O)CC(C)C)s1 | i | i | i | i | i | nt
O=C(CN1CCN(S(=O)(=O)c2cccc(Cl)c2)CC1)NCC1(N2CCOCC2)CCCCC1 | nt | nt | nt | i | nt | nt
CCc1nc2ccccc2c(C(=O)O)c1C | i | i | i | i | i | i
Cc1ccc(-n2cc(CN3CCN(Cc4nccn4C)CC3)c(-c3cccc(C)c3)n2)cc1 | i | i | i | i | i | i
CCOC(=O)CC(NC(=O)CCS(=O)(=O)c1ccc2c(c1)n(C)c(=O)c(=O)n2C)c1ccc(C)cc1 (stereo unspecified) | 58.9 | i | i | i | i | nt
O=C(O)CCCn1cc(NC(=O)COc2ccc([N+](=O)[O-])cc2)cn1 | i | i | i | i | i | i
O=C(COc1ccc(S(=O)(=O)NC2CCCCC2)cc1Cl)N1CCN(c2ccccc2)CC1 | i | nt | i | i | nt | 98
CCOC(=O)NC(C(Cl)(Cl)Cl)S(=O)(=O)c1ccccc1 (stereo unspecified) | i | i | i | i | i | nt
CCCOc1ccc(CSC2=NCCN2)cc1[N+](=O)[O-] | i | nt | i | i | i | 56.6
CCOC(=O)C1=C(N)n2c(s/c(=C\c3ccncc3)c2=O)=C(C(=O)OCC)C1c1ccncc1 (stereo unspecified) | i | nt | i | i | i | 52
Cc1cc(C)nc(Nc2ccc(F)cc2)n1 | i | i | i | i | i | nt
S=C(Nc1ccc(Cl)cc1)NC1CC2CCCC(C1)N2C1CC1 (stereo unspecified) | i | i | i | i | i | i
C[n+]1ccc(/C=C/c2ccccc2O)c2ccccc21 | i | i | 70 | i | i | 99
COc1cc(C(F)(F)F)c(C(=O)NCc2cccc(Cl)c2)cn1 | i | i | i | i | i | nt
CN(CCC#N)C(=O)CC1(Cc2ccccc2)CCOC(C)(C)C1 (stereo unspecified) | i | i | i | i | i | nt
COC(=O)c1ccc(NC(=O)C(=O)NCC2CCCO2)cc1 (stereo unspecified) | i | i | i | i | i | i
COc1cc(C(=O)NCC(=O)N/N=C(/C)c2cccs2)cc(OC)c1OC | i | i | i | i | i | 65
C=CC[C@H](CC(=O)OC(C)(C)C)C(=O)OC[C@@H]1CCCN1C(=O)[C@H](CC=C)CC(=O)N[C@H](CO)Cc1ccccc1 | nt | i | nt | i | i | nt
CCCNC(=O)C(Cc1ccc(F)cc1)NC(=O)c1ccc(C#N)cc1 (stereo unspecified) | nt | i | nt | i | i | nt
Cn1c(/C(C#N)=C/c2ccncc2)nc2ccccc21 | nt | i | i | i | i | i
CC(C)Nc1nnc(SCC(=O)Nc2ccc3c(c2)C(=O)c2ccccc2C3=O)s1 | i | i | i | nt | i | 96.6
CCc1ccc(-c2nc(SCC(=O)NC3CC3)n[nH]2)cc1 | i | i | i | i | i | nt
Cc1nc(C)c(C(=O)N/N=C/c2cc(Br)ccc2O)s1 | 91 | i | i | i | 80 | nt
COc1cc(CNCCO)ccc1OCC(=O)Nc1ccc(Br)cc1 | i | i | i | i | i | 100
SMILES | SKKanGAS inh | CSC inhib | T cruzi repl | Mdm2 MdmX PPI | Beta apoptosis | L major viab
O=[N+]([O-])c1cn(Cc2ccc(Cl)cc2)cn1 | i | i | i | i | i | 63.6
CCNC(=O)N1c2ccc(OCC)cc2C(C)=CC1(C)C | i | i | i | i | i | i
C=CCn1c(CSc2ccc(C)cc2)n[nH]c1=S | i | i | i | i | i | nt
Cc1cccc(NC(=O)CCNC(=O)c2ccc(Br)cc2)c1C | i | i | i | nt | i | nt
CCOc1ccc(OCC)c(NC(=O)Nc2ccc3c(c2)N(C)C(=O)CS3)c1 | i | i | i | i | i | 66.9
CC1(C)CC(=O)C2=C(C1)c1c(ccc3ccccc13)NC2c1cc([N+](=O)[O-])cc([N+](=O)[O-])c1O (stereo unspecified) | 72 | i | i | i | i | i
FC(F)(F)c1cccc(NC(=S)NCC2COc3ccccc3O2)c1 (stereo unspecified) | i | i | i | i | i | 51
Cc1ccc(NNC(=O)c2ccno2)c(C)c1 | i | i | i | i | i | nt
CCN(CC)c1nc(-c2ccccc2)ncc1S(=O)(=O)c1ccc(C)cc1 | i | i | 58 | i | i | i
N/C(=N\OC(=O)C12CC3CC(CC(C3)C1)C2)c1ccccn1 | i | i | i | i | i | i
COc1ccc(Cl)cc1N(CC(=O)Nc1ccccc1C(=O)N1CCOCC1)S(C)(=O)=O | i | i | i | i | i | nt
CCN(CC)C1=NS(=O)(=O)c2cc([N+](=O)[O-])ccc21 | i | i | i | i | i | 99.9
CSc1ccccc1C(=O)Nc1ccc(C)cc1C | i | nt | i | i | i | i
Cc1ccc(Cl)cc1N1CCN(C(=O)C2(S(=O)(=O)c3ccc(Cl)cc3)CC2)CC1 | i | i | i | i | i | 97
CC1(C)CC(=O)c2c(oc3cc(O)c(O)cc23)C1 | i | i | i | i | i | 84
CN1CCN(C2=C(Cl)C(=O)N(Cc3ccccc3)C2=O)CC1 | i | i | i | i | i | 95.8
c1ccc2c(N3CCCCC3)nc(N3CCCCC3)nc2c1 | i | i | i | i | i | 68
CCCN(CCC)C(=O)Cn1c(=O)c2ccccc2n2c(=S)sc(-c3ccccc3C)c12 | i | i | i | i | i | 98
CN(C)S(=O)(=O)c1ccc(C(=O)Nc2nnc(-c3cccs3)o2)cc1 | i | i | i | i | i | 53
COc1ccccc1-c1ccc(SCc2ccc([N+](=O)[O-])cc2)nn1 | i | i | i | i | i | i
CCNc1nc(NC(C)C)nc(N(n2cnnc2)S(=O)(=O)c2ccc(C)cc2)n1 | i | i | i | i | i | 57.6
Cc1ccc(NC(=O)Cn2c(=O)c(C)nc3ccccc32)cc1 | i | i | i | i | i | i
COc1cccc(NC(=O)NC2CCN(CC(=O)Nc3ccccc3[N+](=O)[O-])CC2)c1 | i | i | i | i | i | nt
COc1ccc(-n2c(-c3ccc(Cl)cc3)c[n+]3c2CCCCC3)cc1 | i | i | i | i | 125.2 | nt
CC(C)N(C(=O)CSc1nnc(-c2cc3ccccc3cc2O)n1Cc1ccco1)C(C)C | i | i | i | i | i | 54
COc1ccc(OC)c(-c2csc(NC(=O)CSc3ccc(Br)cc3)n2)c1 | i | i | i | i | i | 53
CC(=O)Nc1ccc(NC(=O)C(C)OC(=O)CNS(=O)(=O)c2cccc(Cl)c2)cc1 (stereo unspecified) | i | i | i | i | i | 82.3
CC(C)NS(=O)(=O)c1ccc(NC(=O)C(C)OC(=O)CCC(=O)c2cccs2)cc1 (stereo unspecified) | nt | i | nt | i | i | nt
CCOc1ccc(C(=O)Nc2nnc(C(C)C)s2)cc1OCC | i | i | i | i | i | 87
